Cneo AK release – Cryptococcus neoformans lysis via adenylate kinase release; lysis activity, % at 15 µM; 0.2% of 360,000 active; C. neoformans lysis, adenylate kinase release luminescence, 4 h; normalised: neutral wells 0, clomiphene wells 100; AID 651654;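 active = mean lysis activity across replicates of at least 80%, whatever share of replicates individually reach that level; inactive = mean lysis activity below 80%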
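Material: C. neoformans cells; Schedule: 4 h static compound exposure, 37 °C, read 1 h post-reagent; Measured by: adenylate kinase release luminescence; Read-out: signal increase indicating cell lysis; Controls: Clomiphene as positive lysis control.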
DENV2 CPE rescue – inhibitors of DENV2 cytopathic effect | CPE inhibition, % at 9.99 µM | DENV2-infected cells, cytopathic effect rescue, plate reader | 1.7% of 350,000 active | AID 651640; in the data active = CPE inhibition above about 20%, passing the limit was not always enough; tested in BHK-21 cells
Xi reactivation – activators of X-chromosome reactivation in mouse fibroblasts | XiGFP mouse fibroblasts, % GFP-positive cells imaging, 3 d; cells co-treated with 5-aza-dC sensitizer; scaled so ellipticine positive control = 100% | activation, % at 7.58 µM | 0.055% of 360,000 active;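 active = mean normalized replicate activation at least 10% and every replicate at or above 10%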
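Assay system – SV40-immortalized XiGFP fibroblast cells, line 68-5-11 · Buffer or medium – DMEM supplemented with 5-aza-dC as sensitizing agent · Dosing – one concentration, pinned · Benchmarks – positive control ellipticine, 6 µM final · Times – 3 days compound exposure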
C2C12 statin – suppression of simvastatin myotoxicity. C2C12 myotubes + simvastatin, ATP luminescence, 48 h; scaled: DMSO 0, geranylgeraniol control 100. rescue of ATP level, % at 7.49 µM. 0.78% of 330,000 active;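 active = mean ATP rescue above about 67%, or every replicate alone reaching that limit, limit read from the data, passing the limit was not always enough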;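 note: myotubes were challenged with 10 µM simvastatin during compound exposure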
Numbers stand for hits; - = inactive; . = no result given. Only some compounds are listed: those with a hit (about 2.1% of all), similar ones and a draw of the others.

SMILES | Cneo AK release | DENV2 CPE rescue | Xi reactivation | C2C12 statin
Cc1noc(C)c1S(=O)(=O)Nc1ccc2c(c1)C(=O)N([C@H](C)CO)C[C@@H](C)[C@H](CN(C)C(=O)c1ccccc1)OCCCC[C@@H](C)O2 | - | - | - | .
O=C(Nc1ccccc1)N1CCCCN2[C@H](C1)[C@@H](c1ccc(-c3ccccc3)cc1)[C@@H]2CO | - | - | - | .
COc1ccc(/C=C/C(=O)NC(=S)Nc2ccccc2)cc1OC | - | - | - | -
Cc1nn(C)cc1NC(=O)C[C@H]1CC[C@@H]2[C@H](COc3ccc(NC(=O)NC(C)C)cc3C(=O)N2C)O1 | - | 33 | - | -
O=C(Nc1ccncc1)c1cc(F)cc(F)c1 | - | . | . | 72
Cc1ccc(S(=O)(=O)Nc2ccc3c(c2)CC(=O)N([C@H](C)CO)C[C@H](C)[C@H](CN(C)C(=O)Nc2ccc(C(F)(F)F)cc2)O3)cc1 | - | - | - | -
Cc1noc(C)c1S(=O)(=O)Nc1ccc2c(c1)C(=O)N([C@H](C)CO)C[C@H](C)[C@@H](CN(C)Cc1ccc3c(c1)OCO3)O2 | - | - | - | -
CO[C@H]1CN(C)C(=O)c2ccc(NS(=O)(=O)c3ccc(-c4ccccc4)cc3)cc2OC[C@@H](C)NC[C@H]1C | - | - | - | -
CCOC(=O)c1nn(-c2cccc(Cl)c2)c(C)c1C(C)=O | - | . | . | 123
CCC(=O)N1CC2(CCN(Cc3ccc(F)cc3)CC2)c2c(n(C)c3cc(OC)ccc23)[C@H]1CO | . | - | - | .
CC(=O)NNC(=O)CSc1nnc(-c2ccccc2)c(-c2ccccc2)n1 | 92.5 | - | - | -
N#C/C(=C/c1ccccc1)C(=O)NCc1ccccc1 | - | - | - | -
COc1ccc2[nH]c3c(c2c1)CCN1C(=O)N([C@@H](C)C(=O)NC2CCCCC2C)C(=O)[C@]31C (stereo partly specified) | - | 48 | . | -
CC(=O)N[C@@H]1C=C[C@H](CC(=O)NCc2ccc(Cl)cc2)O[C@H]1CO | - | - | - | -
O=C(C[C@H]1C[C@@H]2c3cc(NC(=O)C4CCC4)ccc3O[C@@H]2[C@H](CO)O1)NCc1ccccc1 | - | 23 | - | -
CC(=O)N[C@H]1CC[C@@H](CCNC(=O)C2CCC2)O[C@H]1CO | 112 | - | - | -
N#Cc1nc(-c2ccco2)oc1N1CCCC1 | . | . | . | 112.4
COc1cc(C)c(Cl)cc1S(=O)(=O)N1CCCC1 | . | - | - | .
COc1cc(CNc2nccn3ccnc23)cc(OC)c1 | - | 36.3 | - | -
CN(C)C(=O)c1cccc(-c2ccccc2[C@H]2[C@H](C#N)N(C(=O)C3CC3)[C@H]2CO)c1 | . | - | - | .
Cc1ccc(S(=O)(=O)Nc2ccc3c(c2)C(=O)N([C@H](C)CO)C[C@H](C)[C@@H](CN(C)S(=O)(=O)c2ccc(Cl)cc2)OCCCC[C@H](C)O3)cc1 | - | 37 | - | .
COCC(=O)N(C)C[C@H]1Oc2cc(C#CCC(C)C)ccc2S(=O)(=O)N([C@@H](C)CO)C[C@@H]1C | - | - | - | -
O=C(CSCC(=O)NN=Cc1ccccc1O)NN=Cc1ccccc1O | . | - | - | -
CC(C)C(=O)Nc1ccc2c(c1)C(=O)N(C)[C@@H]1CC[C@H](CC(=O)N[C@H](C)c3ccccc3)O[C@@H]1CO2 | - | - | - | -
CCOCCc1nnc(NC(=O)C(CC)c2ccccc2)s1 (stereo unspecified) | - | . | . | 116
SMILES | Cneo AK release | DENV2 CPE rescue | Xi reactivation | C2C12 statin
CC(C)CC#Cc1ccc2c(c1)O[C@@H](CN(C)Cc1cccnc1)[C@@H](C)CN([C@H](C)CO)S2(=O)=O | - | - | - | -
Clc1ccccc1-c1cc2nc(NCCCn3ccnc3)ccn2n1 | - | 32 | - | -
C[C@@H]1CN([C@H](C)CO)C(=O)c2cccc(NS(=O)(=O)c3cccs3)c2O[C@@H]1CN(C)Cc1ccc(Oc2ccccc2)cc1 | - | - | - | 79
COc1cccc(-c2ncc3ccccc3c2COC(=O)c2ccc(F)cc2)c1 | - | 102 | - | -
CC(C)[C@H]1C(=O)N[C@@H](c2ccccc2)CC=CC[C@H](C)Oc2ccccc2C(=O)N1C (mixture of isomers) | . | . | - | .
COc1ccc2c3c([nH]c2c1)[C@H](CO)N(Cc1ccncc1)CC31CN(CC2CCOCC2)C1 | . | - | - | .
Cc1ccccc1S(=O)(=O)N1CC[C@@H]2[C@H](CO)Nc3ccc(-c4cccc(C#N)c4)cc3[C@@H]21 | - | 95.7 | - | -
C[C@@H]1CN([C@H](C)CO)C(=O)Cc2cc(NC(=O)CCCCCC(=O)Nc3ccccc3N)ccc2O[C@H]1CN(C)CC1CCCCC1 | - | - | - | 88
CCCCN(CCCC)c1ncnc2nc[nH]c12 | . | - | - | .
Cc1ccc(S(=O)(=O)Nc2ccc3c(c2)CC(=O)N([C@H](C)CO)C[C@H](C)[C@@H](CN(C)Cc2ccc(Cl)c(Cl)c2)O3)cc1 | - | - | - | 145
COCC(=O)NC[C@@H]1[C@@H](c2ccc(-c3ccccc3)cc2)[C@H](CO)N1C(C)=O | - | 41 | - | -
CC(C)NC(=O)N(C)C[C@H]1OCCCC[C@H](C)Oc2ccc(NC(=O)Nc3cccc4ccccc34)cc2C(=O)N([C@@H](C)CO)C[C@H]1C | - | - | - | .
C[C@@H]1CN([C@@H](C)CO)C(=O)c2cccc(NC(=O)CCCCCC(=O)Nc3ccccc3N)c2O[C@@H]1CN(C)C(=O)Nc1ccc(C(F)(F)F)cc1 | . | - | - | .
C[C@H](CO)N1C[C@H](C)[C@H](CN(C)Cc2ccccc2)Oc2ccc(NC(=O)CCCCCC(=O)Nc3ccccc3N)cc2CC1=O | - | 58 | - | 80
O=C(Nc1ccncc1)C1CCN(S(=O)(=O)c2cccc(C(F)(F)F)c2)CC1 | - | - | - | -
Cc1ccc(S(=O)(=O)Nc2ccc3c(c2)CC(=O)N([C@H](C)CO)C[C@@H](C)[C@H](CN(C)Cc2ccc(Cl)c(Cl)c2)O3)cc1 | - | - | - | 103
CCOC(=O)Cn1c(N2CCOCC2)nc2c1c(=O)[nH]c(=O)n2C | - | . | . | 118.4
C[C@H]1CCCCO[C@H](CN(C)Cc2ccncc2)[C@@H](C)CN([C@@H](C)CO)C(=O)c2cc(NS(=O)(=O)c3ccc(F)cc3)ccc2O1 | - | - | - | .
CCOC(=O)C(NC(=O)c1ccccc1)=C(C)C | - | - | . | -
COc1ccccc1-c1ccc([C@H]2[C@@H](CO)N[C@@H]2CNC(=O)C2CCC2)cc1 | . | . | - | .
CCCC#Cc1ccc2c(c1)O[C@H](CN(C)C)[C@H](C)CN([C@@H](C)CO)S2(=O)=O | - | - | - | -

Screens deposited in PubChem by Broad Institute.
